Here are results for eleven compounds from ChEMBL document CHEMBL1138242, “Synthesis, crystal structure, and activity of pyrazole-based inhibitors of p38 kinase” (J Med Chem, 2007).

Test [1] has as its system Rattus norvegicus. Briefly: Inhibition of LPS-induced TNF production in rat pretreated at 20 mg/kg, po after […] by ELISA. Type of test: functional. In general terms: ELISA stands for enzyme-linked immunosorbent assay.
In test [2] the test system is Rattus norvegicus. Put plainly: Inhibition of LPS-induced TNF production in rat pretreated at 5 mg/kg, po after […] by ELISA. The test is classed as functional.
Test [3] concerns Mus musculus. Briefly: Decrease of arthritis incidence in collagen-induced DBA/1 mouse at 15 mg/kg, po bid. Also on record: dose 15 mg/kg. The test is classed as functional, organism-based. The procedure, abridged:
(§1)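 Male DBA/1 mice; arthritis induced by subcutaneous type II chick collagen in Freund's adjuvant on days 1 and 21. Test agent given by oral gavage twice daily in Methocel/Tween, days 21-56. Weekly ip anti-TNF antibody served as comparator. Animals scored for signs of arthritis, with incidence compared with vehicle by logistic regression (p < 0.05); 8-10 mice per group.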

Test [4] relates to Mus musculus. Briefly: Decrease of arthritis incidence in collagen-induced DBA/1 mouse at 30 mg/kg, po bid. Type of test: functional, organism-based. Also noted: dose 30 mg/kg. The procedure, abridged: as §1
The next test concerns the target MAP kinase p38 (Homo sapiens, UniProt O15264+Q15759+Q16539+P53778). Put plainly: Inhibition of p38 MAPK activity assessed as EGFR phosphorylation. The test is classed as protein assay.

The source made the active and inactive calls. The calls are words filed in the database; no cut-off is given here.

The term inhibition in vivo denotes the share of the control response that was lost under treatment. By IC50 is commonly meant the concentration needed to halve the response being measured.

Turning to `Clc1ccc(-c2n[nH]c(N3CCCC4CCCCC43)c2-c2ccncc2)cc1` (stereo not drawn), in the test with Rattus norvegicus [1], the inhibition in vivo at 20 mg/kg was 33%.

With `OC1CCCN(c2[nH]nc(-c3ccc(Cl)cc3)c2-c2ccncc2)C1` (stereo not drawn), in the test with Rattus norvegicus [1], the inhibition in vivo at 20 mg/kg was 75%. For `CN1CCN(c2[nH]nc(-c3ccc(Cl)cc3)c2-c2ccncc2)CC1`, in the test on Rattus norvegicus [2], the inhibition in vivo at 5 mg/kg was determined as 98%. Moreover, the inhibition in vivo at 20 mg/kg in the test with Rattus norvegicus [1] stood at 95%. Also, the result with Mus musculus [3] and in the test with Mus musculus [4] was Active. `CC1CN(c2[nH]nc(-c3ccc(Cl)cc3)c2-c2ccncc2)CCN1` (stereo not drawn): the inhibition in vivo at 5 mg/kg with Rattus norvegicus [2] worked out at 84%. For the same compound, in the test on Rattus norvegicus [1], the inhibition in vivo at 20 mg/kg is 95%. The IC50 on MAP kinase p38 was 16 nM. Consider `Clc1ccc(-c2n[nH]c(N3CCC4CCCCC4C3)c2-c2ccncc2)cc1` (stereo not drawn), for which, in the test with Rattus norvegicus [1], the inhibition in vivo at 20 mg/kg was found to be 11%. For the compound `OC1CCN(c2[nH]nc(-c3ccc(Cl)cc3)c2-c2ccncc2)CC1`, the inhibition in vivo at 5 mg/kg in the test with Rattus norvegicus [2] amounted to 52%. For the same compound, the inhibition in vivo at 20 mg/kg in the test with Rattus norvegicus [1] is 91%. `Clc1ccc(-c2n[nH]c(N3CCc4ccccc4C3)c2-c2ccncc2)cc1`: in the test on Rattus norvegicus [1], the inhibition in vivo at 20 mg/kg was determined as 12%. `CC1CCN(c2[nH]nc(-c3ccc(Cl)cc3)c2-c2ccncc2)CC1`: the inhibition in vivo at 20 mg/kg with Rattus norvegicus [1] was found to be 16%.

Take `CC1CN(c2[nH]nc(-c3ccc(Cl)cc3)c2-c2ccncc2)CC(C)N1` (stereo not drawn): in the test on Rattus norvegicus [2], the inhibition in vivo at 5 mg/kg amounted to 93%. For the same compound, the inhibition in vivo at 20 mg/kg in the test with Rattus norvegicus [1] came out at 96%.

Take `Clc1ccc(-c2n[nH]c(N3CCN4CCC[C@H]4C3)c2-c2ccncc2)cc1`: the inhibition in vivo at 20 mg/kg with Rattus norvegicus [1] was determined as 89%. Regarding `CC1CC(C)CN(c2[nH]nc(-c3ccc(Cl)cc3)c2-c2ccncc2)C1` (stereo not drawn), the inhibition in vivo at 20 mg/kg with Rattus norvegicus [1] came out at 53%.
